Tests used:
[1] = test system: COLO 205; assay: Cytotoxicity against human COLO205 cells after 48 hrs by SRB assay; assay type: functional; settings: COLO 205, 48 h
How it was run: (§1)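 Run at NCI: cell lines exposed 48 h to a range of concentrations, with untreated controls under identical conditions. Growth measured by sulforhodamine B staining with colorimetric read-out. Percent growth computed from test, time-zero and control absorbances. GI50, TGI and LC50 read from PG versus log10 molar concentration as the concentrations giving PG = 50, 0 and -50.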

[2] = test system: HCC 2998; assay: Cytotoxicity against human HCC2998 cells after 48 hrs by SRB assay; assay type: functional; settings: HCC 2998, 48 h; how it was run: as §1
[3] = test system: HCT-116; assay: Cytotoxicity against human HCT116 cells after 48 hrs by SRB assay; assay type: functional; settings: HCT-116, 48 h; how it was run: as §1
[4] = test system: HCT-15; assay: Cytotoxicity against human HCT15 cells after 48 hrs by SRB assay; assay type: functional; settings: HCT-15, 48 h; how it was run: as §1
[5] = test system: HT-29; assay: Cytotoxicity against human HT29 cells after 48 hrs by SRB assay; assay type: functional; settings: HT-29, 48 h; how it was run: as §1
[6] = test system: UACC-62; assay: Cytotoxicity against human UACC62 cells after 48 hrs by SRB assay; assay type: functional; settings: UACC-62, 48 h; how it was run: as §1
[7] = test system: OVCAR-4; assay: Cytotoxicity against human OVCAR4 cells after 48 hrs by SRB assay; assay type: functional; settings: OVCAR-4, 48 h; how it was run: as §1
[8] = test system: OVCAR-5; assay: Cytotoxicity against human OVCAR5 cells after 48 hrs by SRB assay; assay type: functional; settings: OVCAR-5, 48 h; how it was run: as §1
[9] = test system: OVCAR-8; assay: Cytotoxicity against human OVCAR8 cells after 48 hrs by SRB assay; assay type: functional; settings: OVCAR-8, 48 h; how it was run: as §1
[10] = test system: SK-OV-3; assay: Cytotoxicity against human SKOV3 cells after 48 hrs by SRB assay; assay type: functional; settings: SK-OV-3, 48 h; how it was run: as §1
[11] = test system: A498; assay: Cytotoxicity against human A498 cells after 48 hrs by SRB assay; assay type: functional; settings: A498, 48 h; how it was run: as §1
[12] = test system: ACHN; assay: Cytotoxicity against human ACHN cells after 48 hrs by SRB assay; assay type: functional; how it was run: as §1
[13] = test system: DU-145; assay: Cytotoxicity against human DU145 cells after 48 hrs by SRB assay; assay type: functional; settings: DU-145, 48 h; how it was run: as §1
[14] = test system: MCF7; assay: Cytotoxicity against human MCF7 cells after 48 hrs by SRB assay; assay type: functional; settings: MCF7, 48 h; how it was run: as §1
[15] = test system: MDA-MB-231; assay: Cytotoxicity against human MDA-MB-231 cells after 48 hrs by SRB assay; assay type: functional; settings: MDA-MB-231, 48 h; how it was run: as §1
[16] = test system: MDA-MB-435; assay: Cytotoxicity against human MDA-MB-435 cells after 48 hrs by SRB assay; assay type: functional; settings: MDA-MB-435, 48 h; how it was run: as §1
[17] = test system: MDA-N; assay: Cytotoxicity against human MDA-N cells after 48 hrs by SRB assay; assay type: functional; how it was run: as §1
[18] = test system: BT-549; assay: Cytotoxicity against human BT549 cells after 48 hrs by SRB assay; assay type: functional; settings: BT-549, 48 h; how it was run: as §1
[19] = test system: T47D; assay: Cytotoxicity against human T47D cells after 48 hrs by SRB assay; assay type: functional; how it was run: as §1
[20] = test system: SK-MEL-28; assay: Cytotoxicity against human SK-MEL-28 cells after 48 hrs by SRB assay; assay type: functional; settings: SK-MEL-28, 48 h; how it was run: as §1
[21] = test system: SNB-19; assay: Cytotoxicity against human SNB19 cells after 48 hrs by SRB assay; assay type: functional; settings: SNB-19, 48 h
How it was run: (§2)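 Run at NCI: cells exposed 48 h to a range of concentrations, with untreated controls under identical conditions. Growth measured by sulforhodamine B staining with colorimetric read-out. Percent growth (PG) calculated from absorbance at 48 h with drug, at time zero, and at 48 h without drug. Log molar concentration plotted against PG; GI50 at PG = 50, TGI at PG = 0, LC50 at PG = −50.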

[22] = test system: SK-MEL-2; assay: Cytotoxicity against human SK-MEL-2 cells after 48 hrs by SRB assay; assay type: functional; settings: SK-MEL-2, 48 h; how it was run: as §1
[23] = test system: Escherichia coli; assay: Induction of plasmid pBR322 DNA cleavage assessed as concentration required to cleave 50% of DNA after 24 hrs by gel electrophoresis
How it was run: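 Supercoiled pBR322 (90% form I) diluted to 50 µg/mL (75 µM/bp) in pH 7.5 Tris 40 mM/EDTA 4 mM. Incubated 24 h at 37 °C, then run on agarose gel with ethidium bromide and viewed at 302 nm. Form I versus II+III quantified by densitometry after subtracting form II present in the control.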

[24] = test system: MOLT-4; assay: Cytotoxicity against human MOLT4 cells after 48 hrs by SRB assay; assay type: functional; settings: MOLT-4, 48 h; how it was run: as §1
[25] = test system: RPMI-8226; assay: Cytotoxicity against human RPMI8226 cells after 48 hrs by SRB assay; assay type: functional; settings: RPMI-8226, 48 h; how it was run: as §1
[26] = test system: EKVX; assay: Cytotoxicity against human EKVX cells after 48 hrs by SRB assay; assay type: functional; how it was run: as §1
[27] = test system: HOP-62; assay: Cytotoxicity against human HOP62 cells after 48 hrs by SRB assay; assay type: functional; settings: HOP-62, 48 h; how it was run: as §1
[28] = test system: NCI-H23; assay: Cytotoxicity against human NCI-H23 cells after 48 hrs by SRB assay; assay type: functional; settings: NCI-H23, 48 h, read-out: Log LC50 (the source's name) (converted); how it was run: as §2
[29] = read-out: Log LC50 (the source's name) (converted)

Compound: CC(=O)O[C@@H]1C#C/C=C\C#CC[C@H]2C(=O)N(C(=O)OC(C)(C)C)[C@H]12
- GI50 [1]: 39.8 µM
- CC50 [1, 29]: > 100 µM
- TGI ([1]; read-out: Log TGI (converted)): > 100 µM
- GI50 [2]: 34.7 µM
- CC50 [2, 29]: > 100 µM
- TGI ([2]; read-out: Log TGI (converted)): > 100 µM
- GI50 [3]: 25.7 µM
- CC50 [3, 29]: > 100 µM
- TGI ([3]; read-out: Log TGI (converted)): > 100 µM
- CC50 [4, 29]: > 100 µM
- TGI ([4]; read-out: Log TGI (converted)): > 100 µM
- GI50 ([4]; read-out: pGI50 (converted)): 40.7 µM
- GI50 [5]: > 100 µM
- CC50 [5, 29]: > 100 µM
- TGI ([5]; read-out: Log TGI (converted)): > 100 µM
- GI50 [6]: 21.4 µM
- CC50 [6, 29]: > 100 µM
- TGI ([6]; read-out: Log TGI (converted)): > 100 µM
- GI50 [7]: > 100 µM
- CC50 [7, 29]: > 100 µM
- TGI ([7]; read-out: Log TGI (converted)): > 100 µM
- GI50 [8]: > 100 µM
- CC50 [8, 29]: > 100 µM
- TGI ([8]; read-out: Log TGI (converted)): > 100 µM
- GI50 [9]: 14.5 µM
- CC50 [9, 29]: > 100 µM
- TGI ([9]; read-out: Log TGI (converted)): 89.1 µM
- GI50 [10]: 87.1 µM
- CC50 [10, 29]: > 100 µM
- TGI ([10]; read-out: Log TGI (converted)): > 100 µM
- GI50 [11]: 17 µM
- CC50 [11, 29]: > 100 µM
- TGI ([11]; read-out: Log TGI (converted)): 97.7 µM
- GI50 [12]: 2630 nM
- CC50 [12, 29]: > 100 µM
- TGI ([12]; read-out: Log TGI (converted)): 25.7 µM
- GI50 [13]: 16.2 µM
- CC50 [13, 29]: > 100 µM
- TGI ([13]; read-out: Log TGI (converted)): 56.2 µM
- GI50 [14]: 1100 nM
- CC50 [14, 29]: > 100 µM
- TGI ([14]; read-out: Log TGI (converted)): > 100 µM
- GI50 [15]: > 100 µM
- CC50 [15, 29]: > 100 µM
- TGI ([15]; read-out: Log TGI (converted)): > 100 µM
- GI50 [16]: > 100 µM
- CC50 [16, 29]: > 100 µM
- TGI ([16]; read-out: Log TGI (converted)): > 100 µM
- GI50 [17]: 87.1 µM
- CC50 [17, 29]: > 100 µM
- TGI ([17]; read-out: Log TGI (converted)): > 100 µM
- GI50 [18]: 24.5 µM
- CC50 [18, 29]: > 100 µM
- TGI ([18]; read-out: Log TGI (converted)): > 100 µM
- GI50 [19]: 100 µM
- CC50 [19, 29]: > 100 µM
- TGI ([19]; read-out: Log TGI (converted)): > 100 µM
- GI50 [20]: 87.1 µM
- CC50 [20, 29]: > 100 µM
- TGI ([20]; read-out: Log TGI (converted)): > 100 µM
- CC50 [21, 29]: > 100 µM
- TGI ([21]; read-out: Log TGI (converted)): > 100 µM
- GI50 [22]: 47.9 µM
- CC50 [22, 29]: > 100 µM
- TGI ([22]; read-out: Log TGI (converted)): > 100 µM
- CS50 [23]: 40 µM
- GI50 [24]: 407 nM
- CC50 [24, 29]: > 100 µM
- TGI ([24]; read-out: Log TGI (converted)): > 100 µM
- GI50 [25]: 17.8 µM
- CC50 [25, 29]: > 100 µM
- TGI ([25]; read-out: Log TGI (converted)): > 100 µM
- GI50 [26]: > 100 µM
- CC50 [26, 29]: > 100 µM
- TGI ([26]; read-out: Log TGI (converted)): > 100 µM
- GI50 [27]: 5.01 µM
- CC50 [27, 29]: > 100 µM
- TGI ([27]; read-out: Log TGI (converted)): 38 µM
- CC50 [28]: > 100 µM

From ChEMBL document CHEMBL1142420, “Synthesis and DNA-cleaving activity of lactenediynes conjugated with DNA-complexing moieties” (2008)
